# Measurements from ChEMBL document CHEMBL5724801, “EUbOPEN Chemogenomics Library - Multiplex” (2024).
# “And” between values parts separate entries of the source, which are not always exact repeats. Equal entries are not always repeated.
# Test system: Fibroblast
# Assay: Multiplex assay against human fibroblast
# Assay type: toxicity, cell-based
# Outline: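 Hoechst33342, BioTracker Green Microtubule Cytoskeleton Dye, MitoTracker Red and Annexin V Alexa Fluor 680 were added to live cells at seeding, and imaging on a CQ1 microscope at 37°C and 5% CO2 followed compound addition. Gating by CellPathfinder machine learning separated cells into Hoechst high-intensity objects or normal cells, then normal cells into healthy, pyknosed or fragmented nuclei, then pyknosed cells into mitotic or apoptotic. Per cents of healthy-nucleus cells are reported for the tubulin, mitochondrial-mass and membrane-permeability phenotypes.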
# [1] = 12 h, 1 µM, compound concentration 1 uM
# [2] = 12 h, 10 µM, compound concentration 10 uM
# [3] = 24 h, 1 µM, compound concentration 1 uM
# [4] = 24 h, 10 µM, compound concentration 10 uM
# [5] = 48 h, 1 µM, compound concentration 1 uM
# [6] = 48 h, 10 µM, compound concentration 10 uM
smiles,measurement,setting,value
COc1ccc(CC(=O)NC(N/C(=N/C#N)Nc2cccc3ncccc23)C(C)(C)C)cc1OC (stereo unspecified),Population Fragmented Nuclei (%),[1],9.24% and 8.25%
same,Population Healthy Nuclei (%),[1],64.67% and 81.55%
same,Population Hoechst High Intensity Objects (%),[1],0%
same,Population Membrane Permeable-Phenotype (%),[1],1.68% and 2.98%
same,Population Mitochondria Different-Phenotype (%),[1],8.4% and 6.55%
same,Population Mitotic Cells (%),[1],95.83% and 85.71%
same,Population Normal (%),[1],100%
same,Population Pyknosed Nuclei (%),[1],26.09% and 10.19%
same,Population Tubulin-Different-Phenotype (%),[1],12.61% and 16.67%
same,Total Cell Count,[1],184 and 206
same,Population Apoptotic (%),[2],10.96% and 24.49%
same,Population Fragmented Nuclei (%),[2],7.46% and 8.67%
same,Population Healthy Nuclei (%),[2],56.22% and 63.01%
same,Population Hoechst High Intensity Objects (%),[2],0%
same,Population Membrane Permeable-Phenotype (%),[2],9.73% and 2.75%
same,Population Mitochondria Different-Phenotype (%),[2],7.96% and 16.51%
same,Population Mitotic Cells (%),[2],89.04% and 75.51%
same,Population Normal (%),[2],100%
same,Population Pyknosed Nuclei (%),[2],36.32% and 28.32%
same,Population Tubulin-Different-Phenotype (%),[2],26.55% and 38.53%
same,Total Cell Count,[2],201 and 173
same,Population Fragmented Nuclei (%),[3],11.21% and 6.25%
same,Population Healthy Nuclei (%),[3],68.16% and 81.25%
same,Population Hoechst High Intensity Objects (%),[3],0%
same,Population Membrane Permeable-Phenotype (%),[3],3.95% and 0%
same,Population Mitochondria Different-Phenotype (%),[3],10.53% and 7.1%
same,Population Mitotic Cells (%),[3],95.65% and 76.92%
same,Population Normal (%),[3],100%
same,Population Pyknosed Nuclei (%),[3],20.63% and 12.5%
same,Population Tubulin-Different-Phenotype (%),[3],19.08% and 13.02%
same,Total Cell Count,[3],223 and 208
same,Population Fragmented Nuclei (%),[4],5.12% and 8.43%
same,Population Healthy Nuclei (%),[4],64.65% and 75.3%
same,Population Hoechst High Intensity Objects (%),[4],0%
same,Population Membrane Permeable-Phenotype (%),[4],7.19% and 2.4%
same,Population Mitochondria Different-Phenotype (%),[4],10.07% and 8%
same,Population Mitotic Cells (%),[4],92.31% and 70.37%
same,Population Normal (%),[4],100%
same,Population Pyknosed Nuclei (%),[4],30.23% and 16.27%
same,Population Tubulin-Different-Phenotype (%),[4],33.09% and 40.8%
same,Total Cell Count,[4],215 and 166
same,Population Apoptotic (%),[5],0% and 18.75%
same,Population Fragmented Nuclei (%),[5],7.56% and 7.18%
same,Population Healthy Nuclei (%),[5],85.29% and 85.17%
same,Population Hoechst High Intensity Objects (%),[5],0%
same,Population Membrane Permeable-Phenotype (%),[5],0.99% and 1.12%
same,Population Mitochondria Different-Phenotype (%),[5],11.82% and 3.37%
same,Population Mitotic Cells (%),[5],100% and 81.25%
same,Population Normal (%),[5],100%
same,Population Pyknosed Nuclei (%),[5],7.14% and 7.66%
same,Population Tubulin-Different-Phenotype (%),[5],5.42% and 14.04%
same,Total Cell Count,[5],238 and 209
same,Population Apoptotic (%),[6],27.78% and 30.77%
same,Population Fragmented Nuclei (%),[6],8.23% and 15.18%
same,Population Healthy Nuclei (%),[6],83.98% and 78.01%
same,Population Hoechst High Intensity Objects (%),[6],0%
same,Population Mitochondria Different-Phenotype (%),[6],12.89% and 4.03%
same,Population Mitotic Cells (%),[6],72.22% and 69.23%
same,Population Normal (%),[6],100%
same,Population Pyknosed Nuclei (%),[6],7.79% and 6.81%
same,Population Tubulin-Different-Phenotype (%),[6],17.01% and 47.65%
same,Total Cell Count,[6],231 and 191
"CCCn1c(=O)c2[nH]c(C3CCCC3)nc2n(CCC)c1=O [1,3-DIPROPYL-8-CYCLOPENTYLXANTHINE [DPCPX]]",Population Apoptotic (%),[1],38% and 30%
same,Population Fragmented Nuclei (%),[1],10% and 25%
same,Population Healthy Nuclei (%),[1],73% and 46%
same,Population Hoechst High Intensity Objects (%),[1],3%
same,Population Membrane Permeable-Phenotype (%),[1],0% and 1%
same,Population Mitochondria Different-Phenotype (%),[1],1% and 10%
same,Population Mitotic Cells (%),[1],61% and 69%
same,Population Normal (%),[1],96%
same,Population Pyknosed Nuclei (%),[1],15% and 28%
same,Population Tubulin-Different-Phenotype (%),[1],29% and 50%
same,Total Cell Count,[1],175 and 156
same,Population Apoptotic (%),[2],58% and 25%
same,Population Fragmented Nuclei (%),[2],18% and 32%
same,Population Healthy Nuclei (%),[2],65% and 47%
same,Population Hoechst High Intensity Objects (%),[2],3% and 6%
same,Population Membrane Permeable-Phenotype (%),[2],0% and 12%
same,Population Mitochondria Different-Phenotype (%),[2],10% and 3%
same,Population Mitotic Cells (%),[2],41% and 75%
same,Population Normal (%),[2],96% and 93%
same,Population Pyknosed Nuclei (%),[2],17% and 20%
same,Population Tubulin-Different-Phenotype (%),[2],47% and 59%
same,Total Cell Count,[2],104 and 129
same,Population Apoptotic (%),[3],50% and 75%
same,Population Fragmented Nuclei (%),[3],13% and 30%
same,Population Healthy Nuclei (%),[3],77% and 48%
same,Population Hoechst High Intensity Objects (%),[3],2% and 3%
same,Population Membrane Permeable-Phenotype (%),[3],0% and 4%
same,Population Mitochondria Different-Phenotype (%),[3],2% and 12%
same,Population Mitotic Cells (%),[3],50% and 24%
same,Population Normal (%),[3],97% and 96%
same,Population Pyknosed Nuclei (%),[3],9% and 21%
same,Population Tubulin-Different-Phenotype (%),[3],30% and 54%
same,Total Cell Count,[3],177 and 159
same,Population Fragmented Nuclei (%),[4],17% and 35%
same,Population Healthy Nuclei (%),[4],61% and 40%
same,Population Hoechst High Intensity Objects (%),[4],3% and 6%
same,Population Membrane Permeable-Phenotype (%),[4],6% and 8%
same,Population Mitochondria Different-Phenotype (%),[4],9% and 4%
same,Population Mitotic Cells (%),[4],36% and 79%
same,Population Normal (%),[4],96% and 93%
same,Population Pyknosed Nuclei (%),[4],22% and 24%
same,Population Tubulin-Different-Phenotype (%),[4],49% and 63%
same,Total Cell Count,[4],104 and 125
same,Population Apoptotic (%),[5],72% and 47%
same,Population Fragmented Nuclei (%),[5],16% and 39%
same,Population Healthy Nuclei (%),[5],70% and 48%
same,Population Hoechst High Intensity Objects (%),[5],2% and 7%
same,Population Membrane Permeable-Phenotype (%),[5],0% and 5%
same,Population Mitotic Cells (%),[5],27% and 52%
same,Population Normal (%),[5],97% and 92%
same,Population Pyknosed Nuclei (%),[5],12%
same,Population Tubulin-Different-Phenotype (%),[5],35% and 55%
same,Total Cell Count,[5],182 and 170
same,Population Apoptotic (%),[6],57% and 50%
same,Population Fragmented Nuclei (%),[6],24% and 43%
same,Population Healthy Nuclei (%),[6],55% and 45%
same,Population Hoechst High Intensity Objects (%),[6],3% and 2%
same,Population Mitochondria Different-Phenotype (%),[6],13% and 8%
same,Population Mitotic Cells (%),[6],42% and 50%
same,Population Normal (%),[6],96% and 97%
same,Population Pyknosed Nuclei (%),[6],20% and 10%
same,Population Tubulin-Different-Phenotype (%),[6],50% and 78%
same,Total Cell Count,[6],98 and 136
Cc1ccc(OCC(O)C(C)NC(C)C)c2c1CCC2.Cl (stereo unspecified),Population Apoptotic (%),[1],36% and 28%
same,Population Fragmented Nuclei (%),[1],10% and 17%
same,Population Healthy Nuclei (%),[1],68% and 55%
same,Population Hoechst High Intensity Objects (%),[1],0% and 9%
same,Population Membrane Permeable-Phenotype (%),[1],0% and 4%
same,Population Mitochondria Different-Phenotype (%),[1],3% and 7%
same,Population Mitotic Cells (%),[1],63% and 71%
same,Population Normal (%),[1],99% and 90%
same,Population Pyknosed Nuclei (%),[1],20% and 27%
same,Population Tubulin-Different-Phenotype (%),[1],26% and 50%
same,Total Cell Count,[1],159 and 210
same,Population Apoptotic (%),[2],47% and 25%
same,Population Fragmented Nuclei (%),[2],39% and 33%
same,Population Healthy Nuclei (%),[2],47% and 50%
same,Population Hoechst High Intensity Objects (%),[2],1% and 2%
same,Population Membrane Permeable-Phenotype (%),[2],0% and 7%
same,Population Mitochondria Different-Phenotype (%),[2],12% and 17%
same,Population Mitotic Cells (%),[2],52% and 74%
same,Population Normal (%),[2],98% and 97%
same,Population Pyknosed Nuclei (%),[2],12% and 16%
same,Population Tubulin-Different-Phenotype (%),[2],52% and 54%
same,Total Cell Count,[2],138 and 168
same,Population Apoptotic (%),[3],57% and 20%
same,Population Fragmented Nuclei (%),[3],11% and 27%
same,Population Healthy Nuclei (%),[3],74% and 46%
same,Population Hoechst High Intensity Objects (%),[3],0% and 15%
same,Population Membrane Permeable-Phenotype (%),[3],4% and 1%
same,Population Mitochondria Different-Phenotype (%),[3],5% and 8%
same,Population Mitotic Cells (%),[3],42% and 80%
same,Population Normal (%),[3],100% and 84%
same,Population Pyknosed Nuclei (%),[3],13% and 26%
same,Population Tubulin-Different-Phenotype (%),[3],30% and 52%
same,Total Cell Count,[3],154 and 201
same,Population Apoptotic (%),[4],35% and 36%
same,Population Fragmented Nuclei (%),[4],39% and 35%
same,Population Healthy Nuclei (%),[4],49% and 50%
same,Population Hoechst High Intensity Objects (%),[4],1% and 5%
same,Population Membrane Permeable-Phenotype (%),[4],1% and 4%
same,Population Mitochondria Different-Phenotype (%),[4],13% and 14%
same,Population Mitotic Cells (%),[4],64% and 63%
same,Population Normal (%),[4],98% and 94%
same,Population Pyknosed Nuclei (%),[4],11% and 13%
same,Population Tubulin-Different-Phenotype (%),[4],63% and 65%
same,Total Cell Count,[4],151 and 168
same,Population Apoptotic (%),[5],64% and 34%
same,Population Fragmented Nuclei (%),[5],16% and 37%
same,Population Healthy Nuclei (%),[5],71% and 42%
same,Population Hoechst High Intensity Objects (%),[5],4% and 11%
same,Population Membrane Permeable-Phenotype (%),[5],0% and 5%
same,Population Mitochondria Different-Phenotype (%),[5],1% and 8%
same,Population Mitotic Cells (%),[5],35% and 65%
same,Population Normal (%),[5],95% and 88%
same,Population Pyknosed Nuclei (%),[5],11% and 20%
same,Population Tubulin-Different-Phenotype (%),[5],23% and 60%
same,Total Cell Count,[5],155 and 196
same,Population Apoptotic (%),[6],71% and 60%
same,Population Fragmented Nuclei (%),[6],35% and 39%
same,Population Healthy Nuclei (%),[6],50%
same,Population Hoechst High Intensity Objects (%),[6],1% and 7%
same,Population Membrane Permeable-Phenotype (%),[6],0% and 5%
same,Population Mitochondria Different-Phenotype (%),[6],9% and 10%
same,Population Mitotic Cells (%),[6],28% and 40%
same,Population Normal (%),[6],98% and 92%
same,Population Pyknosed Nuclei (%),[6],13% and 10%
same,Population Tubulin-Different-Phenotype (%),[6],68% and 63%
same,Total Cell Count,[6],155 and 157
